# Laboratory results: ChEMBL document CHEMBL1131116, “Design and synthesis of new potent C2-symmetric HIV-1 protease inhibitors. Use of L-mannaric acid as a peptidomimetic scaffold” (J Med Chem, 1998)
# pIC50, pKi: −log10 of the molar value.
# Key:
# MT4 = experiment: In vitro anti-HIV activity in MT-4 cells by using an HIV cytopathic assay; assay type: functional; details: Homo sapiens, read-out: ED50 (the source's name)
# In short: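 HIV cytopathic assay in MT-4 cells, with cell protection quantified by the vital dye XTT. ED50 (µg/mL), the 50% inhibitory concentration, was calculated from the percent cytoprotection for each compound.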
# [1] = target: T1, Human immunodeficiency virus type 1 protease (Human immunodeficiency virus 1, UniProt Q72874); experiment: Inhibitory activity against purified HIV-1 protease expressed in Escherichia coli in sensitive fluorometric assay
# [2] = target: T1, Human immunodeficiency virus type 1 protease; experiment: inhibitory activity against purified HIV-1 protease in a standardized spectrophotometric assay expressed in E. coli; ni=no inhibition
# In short: (§1)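 Recombinant HIV-1 protease, cloned and heterologously expressed in E. coli, then purified. Inhibition was measured in a standardized spectrophotometric protease assay and reported as IC50 values.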
# [3] = target: T1, Human immunodeficiency virus type 1 protease; experiment: inhibitory activity against purified HIV-1 protease in a standardized spectrophotometric assay expressed in Escherichia coli
# [4] = target: T1, Human immunodeficiency virus type 1 protease; experiment: inhibitory activity against purified HIV-1 protease in a standardized spectrophotometric assay expressed in E. coli; ni= no inhibition; in short: as §1
# [5] = target: T1, Human immunodeficiency virus type 1 protease; experiment: inhibitory activity against purified HIV-1 protease in a standardized spectrophotometric assay expressed in E. inhibition; in short: as §1
# [6] = target: T1, Human immunodeficiency virus type 1 protease; experiment: Inhibitory activity against purified HIV-1 protease in a standardized spectrophotometric assay expressed in E. uM; in short: as §1
# [7] = target: T1, Human immunodeficiency virus type 1 protease; experiment: inhibitory activity against purified HIV-1 protease in a standardized spectrophotometric assay expressed in E. coli; ni = no inhibition; in short: as §1
SMILES,pKi [1],IC50 [2],also measured
CNC(=O)[C@@H](NC(=O)[C@H](OCc1ccccc1)[C@H](O)[C@@H](O)[C@@H](OCc1ccccc1)C(=O)N[C@H](C(=O)NC)C(C)C)C(C)C,9.40,,EC50 (MT4): 0.9 µg/mL
O=C(NCc1ccccn1)[C@H](OCc1ccccc1)[C@H](O)[C@@H](O)[C@@H](OCc1ccccc1)C(=O)NCc1ccccn1,,Not Active,
CNC(=O)[C@@H](NC(=O)[C@H](OCc1ccccc1)[C@H](O)[C@@H](O)[C@@H](OCc1ccccc1)C(=O)N[C@H](C(=O)NC)c1ccccc1)c1ccccc1,,Not Active,
O=C(NCCO)[C@H](OCc1ccccc1)[C@H](O)[C@@H](O)[C@@H](OCc1ccccc1)C(=O)NCCO,,Not Active,
COC(=O)[C@@H](NC(=O)[C@H](OCc1ccccc1)[C@H](O)[C@@H](O)[C@@H](OCc1ccccc1)C(=O)N[C@H](C(=O)OC)C(C)C)C(C)C,,,pIC50 [3]: 5.30
O=C(NCc1cncs1)[C@H](OCc1ccccc1)[C@H](O)[C@@H](O)[C@@H](OCc1ccccc1)C(=O)NCc1cncs1,5.15,,
CNC(=O)[C@H](Cc1ccccc1)NC(=O)[C@H](OCc1ccccc1)[C@H](O)[C@@H](O)[C@@H](OCc1ccccc1)C(=O)N[C@@H](Cc1ccccc1)C(=O)NC,6.85,Not Active,
O=C(NCc1c(F)cccc1Cl)[C@H](OCc1ccccc1)[C@H](O)[C@@H](O)[C@@H](OCc1ccccc1)C(=O)NCc1c(F)cccc1Cl,5.70,,
COC(=O)[C@H](Cc1ccccc1)NC(=O)[C@H](OCc1ccccc1)[C@H](O)[C@@H](O)[C@@H](OCc1ccccc1)C(=O)N[C@@H](Cc1ccccc1)C(=O)OC,,,IC50 [4]: Not Active
O=C(NCc1cccnc1)[C@H](OCc1ccccc1)[C@H](O)[C@@H](O)[C@@H](OCc1ccccc1)C(=O)NCc1cccnc1,,Not Active,
CC(C)[C@@H](CO)NC(=O)[C@H](OCc1ccccc1)[C@H](O)[C@@H](O)[C@@H](OCc1ccccc1)C(=O)N[C@H](CO)C(C)C,,,IC50 [5]: Not Active
Cc1c(O)cccc1NC(=O)[C@H](OCc1ccccc1)[C@H](O)[C@@H](O)[C@@H](OCc1ccccc1)C(=O)Nc1cccc(O)c1C,,,IC50 [6]: Not Active
CNC(=O)[C@H](CCSC)NC(=O)[C@H](OCc1ccccc1)[C@H](O)[C@@H](O)[C@@H](OCc1ccccc1)C(=O)N[C@@H](CCSC)C(=O)NC,6.18,,
COC(=O)[C@H](CC(C)C)NC(=O)[C@H](OCc1ccccc1)[C@H](O)[C@@H](O)[C@@H](OCc1ccccc1)C(=O)N[C@@H](CC(C)C)C(=O)OC,,Not Active,
CNC(=O)[C@H](Cc1ccc(O)cc1)NC(=O)[C@H](OCc1ccccc1)[C@H](O)[C@@H](O)[C@@H](OCc1ccccc1)C(=O)N[C@@H](Cc1ccc(O)cc1)C(=O)NC,5.30,,IC50 [4]: Not Active
CNC(=O)C(NC(=O)[C@H](OCc1ccccc1)[C@H](O)[C@@H](O)[C@@H](OCc1ccccc1)C(=O)NC(C(=O)NC)c1cccc(F)c1)c1cccc(F)c1 (stereo partly drawn),7.09,Not Active,
O=C(NCc1ccncc1)[C@H](OCc1ccccc1)[C@H](O)[C@@H](O)[C@@H](OCc1ccccc1)C(=O)NCc1ccncc1,,Not Active,
CNC(=O)C(NC(=O)[C@H](OCc1ccccc1)[C@H](O)[C@@H](O)[C@@H](OCc1ccccc1)C(=O)NC(C(=O)NC)[C@@H](C)O)[C@H](C)O (stereo partly drawn),6.30,Not Active,
Cc1cc(O)ccc1NC(=O)[C@H](OCc1ccccc1)[C@H](O)[C@@H](O)[C@@H](OCc1ccccc1)C(=O)Nc1ccc(O)cc1C,,,IC50 [6]: Not Active
CC(C)[C@H](NC(=O)[C@H](OCc1ccccc1)[C@H](O)[C@@H](O)[C@@H](OCc1ccccc1)C(=O)N[C@H](C(=O)OCc1ccccc1)C(C)C)C(=O)OCc1ccccc1,,,IC50 [7]: Not Active
Cc1ccc(NC(=O)[C@H](OCc2ccccc2)[C@H](O)[C@@H](O)[C@@H](OCc2ccccc2)C(=O)Nc2ccc(C)cc2O)c(O)c1,,,IC50 [6]: Not Active
CC[C@@H](C)C(NC(=O)[C@H](OCc1ccccc1)[C@H](O)[C@@H](O)[C@@H](OCc1ccccc1)C(=O)NC(C(=O)NC)[C@@H](C)CC)C(=O)NC (stereo partly drawn),9.05,,EC50 (MT4): 1 µg/mL
O=C(N[C@@H]1c2ccccc2C[C@@H]1O)[C@H](OCc1ccccc1)[C@H](O)[C@@H](O)[C@@H](OCc1ccccc1)C(=O)N[C@H]1c2ccccc2C[C@H]1O,9.70,,EC50 (MT4): 0.06 µg/mL
"O=C(NC1c2ccccc2CC1O)[C@H](OCc1ccccc1)[C@H](O)[C@@H](O)[C@@H](OCc1ccccc1)C(=O)N[C@H]1c2ccccc2C[C@H]1O (single isomer, unassigned)",,Not Active,
CC(C)(C)NC(=O)[C@@H]1CN(Cc2cccnc2)CCN1C[C@@H](O)C[C@@H](Cc1ccccc1)C(=O)N[C@H]1c2ccccc2C[C@H]1O.O [INDINAVIR],,,EC50 (MT4): 0.04 µg/mL
CC(C)c1nc(CN(C)C(=O)N[C@H](C(=O)N[C@@H](Cc2ccccc2)C[C@H](O)[C@H](Cc2ccccc2)NC(=O)OCc2cncs2)C(C)C)cs1 [RITONAVIR],,,EC50 (MT4): 0.05 µg/mL
